Each block holds one compound with its values, some of them ahead of it.
Columns and labels:
[1] = system: Thoracic aorta; assay: Vasorelaxant activity in Wistar rat endothelium-denuded thoracic aortic rings assessed relaxation of 30 mM KCl-induced contraction; type: functional
[2] = system: Thoracic aorta; assay: Vasorelaxant activity in Wistar rat thoracic aortic rings assessed relaxation of 30 mM KCl-induced contraction in presence of KATP channel blocker glibenclamide; type: functional
Summary of the method: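 Female Wistar rat thoracic aorta rings under 1.8–2.0 g resting tension, pH 7.4. Glibenclamide 10 μM present continuously in bath. Contraction by 30 mM KCl, then cumulative compound addition. EC50 = concentration relaxing the KCl contraction by 50%. Mean ± SEM, n = 3–5.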

[3] = system: Thoracic aorta; assay: Vasorelaxant activity in Wistar rat endothelium-intact thoracic aortic rings assessed relaxation of 30 mM KCl-induced contraction; type: functional
Summary of the method: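 Endothelium-intact thoracic aortic rings from female Wistar rats (180–220 g), equilibrated 75 min under 1.8–2.0 g tension, pH 7.4, isometric force transducer. After stable 30 mM KCl plateau (about 15 min), cumulative addition at 1, 10, 30, 50, 100 µM, or 0.1–100 µM for some compounds. EC50 = concentration giving 50% relaxation; mean ± SEM of 4–6 experiments.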

[4] = system: Thoracic aorta; assay: Vasorelaxant activity in Wistar rat thoracic aortic rings assessed relaxation of 80 mM KCl-induced contraction; type: functional
Summary of the method: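 Female Wistar rat (180–220 g) thoracic aortic rings equilibrated 75 min at 1.8–2.0 g tension, pH 7.4. Depolarized with 80 mM KCl, then compounds added cumulatively. EC50 = concentration giving 50% relaxation of the 80 mM KCl contraction. Mean ± SEM, n = 4–5.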

[5] = Inhibition of glucose-induced insulin secretion from Wistar rat pancreatic islets assessed as residual insulin release at 10 uM after 90 mins by radioimmunological assay; type: functional, Pancreatic islet
Summary of the method: (§1)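 Islets from adult fed Wistar rats, groups of 10 from the same batch. Preincubated 30 min at 37°C in bicarbonate salt medium with 2.8 mM glucose and 0.5% dialysed albumin, gassed O2/CO2 95:5. Then incubated 90 min at 37°C with 16.7 mM glucose plus compound. Insulin measured by radioimmunoassay against rat insulin standard. Residual secretion expressed as % of drug-free 16.7 mM glucose control.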

[6] = Inhibition of glucose-induced insulin secretion from Wistar rat pancreatic islets assessed as residual insulin release at 1 uM after 90 mins by radioimmunological assay; type: functional, Pancreatic islet; summary of the method: as §1
[7] = Inhibition of glucose-induced insulin secretion from Wistar rat pancreatic islets assessed as residual insulin release at 50 uM after 90 mins by radioimmunological assay; type: functional, Pancreatic islet; summary of the method: as §1

Structure (SMILES): CC1=Nc2ccc(Cl)cc2S(=O)(=O)N1 [DIAZOXIDE]
EC50 [1]: 23.2 µM
Residual insulin secretion (% of glucose control) [5]: 73.9%
EC50 [2]: > 100 µM
Residual insulin release (% of control) [6]: 87.5%
EC50 [3]: 23.7 µM
EC50 [4]: > 100 µM
Activity [7]: 26.7%

Structure (SMILES): CCc1ccc2nc(NC(=O)Nc3ccc(C(F)(F)F)cc3Cl)sc2c1
EC50 [3]: > 100 µM

Structure (SMILES): O=C(Nc1ccc(Cl)c(C(F)(F)F)c1)Nc1nc2c(s1)CCCC2
EC50 [3]: > 100 µM

Structure (SMILES): CC(C)NC(=O)Nc1nc2c(s1)CCCC2
EC50 [3]: 47.6 µM

Structure (SMILES): O=C(Nc1nc2ccc([N+](=O)[O-])cc2s1)Nc1ccc(C(F)(F)F)cc1Cl
EC50 [3]: 54.3 µM

Structure (SMILES): N#Cc1ccc(NC(=O)Nc2nc3c(s2)CCCC3)cc1
EC50 [3]: > 100 µM

Structure (SMILES): O=C(Nc1nc2ccc(Br)cc2s1)Nc1ccc(C(F)(F)F)cc1Cl
EC50 [3]: > 100 µM

Structure (SMILES): O=C(Nc1ccc(Cl)cc1)Nc1nc2c(s1)CCCC2
EC50 [3]: > 100 µM

Structure (SMILES): CC(N/C(=N\C#N)Nc1ccncc1)C(C)(C)C (stereo not drawn) [PINACIDIL ANHYDROUS]
EC50 [2]: 8.02 µM
Residual insulin release (% of control) [6]: 97.7%
EC50 [3]: 0.39 µM
EC50 [4]: 92.1 µM
Activity [7]: 88.8%

Structure (SMILES): O=C(Nc1nc2ccccc2s1)Nc1ccc(C(F)(F)F)cc1Cl
EC50 [3]: > 100 µM

Structure (SMILES): O=C(NCc1ccccc1)Nc1nc2ccc(Br)cc2s1
Residual insulin secretion (% of glucose control) [5]: 82.97%
EC50 [3]: 64.2 µM
Activity [7]: 17.85%

Structure (SMILES): CC(C)(C)NC(=O)Nc1nc2c(s1)CCCC2
EC50 [3]: 75.2 µM

Structure (SMILES): N#Cc1ccc(NC(=O)Nc2nc3ccc(Br)cc3s2)cc1
Residual insulin secretion (% of glucose control) [5]: 11.03%
Residual insulin release (% of control) [6]: 60.5%
EC50 [3]: > 100 µM
Activity [7]: 10.68%

Structure (SMILES): CCc1ccc2nc(NC(=O)NCc3ccccc3)sc2c1
EC50 [3]: > 100 µM

Second part, led by results:

EC50 [1]: 4.75 µM
EC50 [2]: 19.6 µM
EC50 [3]: 2.11 µM
EC50 [4]: 14.2 µM
Structure (SMILES): CCCCCNC(=O)Nc1nc2ccc([N+](=O)[O-])cc2s1

EC50 [3]: 22.8 µM
Structure (SMILES): CC(C)NC(=O)Nc1nc2ccc(Br)cc2s1

EC50 [1]: 4.66 µM
EC50 [2]: 15.6 µM
EC50 [3]: 2.78 µM
EC50 [4]: 15 µM
Structure (SMILES): CC(C)(C)NC(=O)Nc1nc2ccc(C#N)cc2s1

EC50 [3]: 52.1 µM
Structure (SMILES): Cc1ccc2nc(NC(=S)NC3CCCCC3)sc2c1

EC50 [3]: > 100 µM
Structure (SMILES): Cc1ccc2nc(NC(=S)NCc3ccccc3)sc2c1

EC50 [3]: > 100 µM
Structure (SMILES): CCc1ccc2nc(NC(=S)NCc3ccccc3)sc2c1

EC50 [3]: 35.5 µM
Structure (SMILES): CC(C)NC(=O)Nc1nc2ccccc2s1

EC50 [3]: > 100 µM
Structure (SMILES): N#Cc1ccc(NC(=S)Nc2nc3c(s2)CCCC3)cc1

EC50 [3]: 14.8 µM
Structure (SMILES): CCCCCNC(=O)Nc1nc2ccc(C#N)cc2s1

EC50 [3]: > 100 µM
Structure (SMILES): CC(C)NC(=S)Nc1nc2c(s1)CCCC2

EC50 [3]: > 100 µM
Structure (SMILES): CCc1ccc2nc(NC(=S)Nc3cccc([N+](=O)[O-])c3)sc2c1

EC50 [1]: 14.8 µM
EC50 [2]: 19.5 µM
EC50 [3]: 10.8 µM
EC50 [4]: 31 µM
Structure (SMILES): CC(C)(C)NC(=O)Nc1nc2ccc([N+](=O)[O-])cc2s1
Residual insulin secretion (% of glucose control) [5]: 30.98%
Residual insulin release (% of control) [6]: 83.52%
Activity [7]: 11.77%

EC50 [3]: 24.4 µM
Structure (SMILES): CCc1ccc2nc(NC(=O)NC(C)C)sc2c1

EC50 [1]: 17.8 µM
EC50 [3]: 15.7 µM
EC50 [4]: 36.4 µM
Structure (SMILES): CC(C)NC(=O)Nc1nc2ccc([N+](=O)[O-])cc2s1
Residual insulin secretion (% of glucose control) [5]: 62.03%
Activity [7]: 8.52%

EC50 [3]: 18.5 µM
Structure (SMILES): Cc1ccc2nc(NC(=O)NC(C)C)sc2c1

EC50 [1]: 12.1 µM
EC50 [2]: 23.3 µM
EC50 [3]: 13 µM
EC50 [4]: 26.9 µM
Structure (SMILES): CC(C)(C)NC(=O)Nc1nc2ccc(Br)cc2s1
Residual insulin secretion (% of glucose control) [5]: 77.97%
Activity [7]: 15.89%

EC50 [3]: > 100 µM
Structure (SMILES): O=[N+]([O-])c1cccc(NC(=S)Nc2nc3c(s2)CCCC3)c1

EC50 [3]: 25.3 µM
Structure (SMILES): CCc1ccc2nc(NC(=O)NC(C)(C)C)sc2c1

From ChEMBL document CHEMBL3792314, “Synthesis, characterization and biological evaluation of benzothiazoles and tetrahydrobenzothiazoles bearing urea or thiourea moieties as vasorelaxants and inhibitors of the insulin releasing process” (Eur J Med Chem, 2016)
